VIM-2 inhibitor: inhibitors of Pseudomonas aeruginosa VIM-2 metallo-beta-lactamase; purified VIM-2, nitrocefin hydrolysis, epi-absorbance fluorescence; inhibition, % at 5.6 µM; 0.89% of 290,000 active;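 active = inhibition above the mean of all tested compounds plus 3 SD, cutoff set per screening run, cut at about 7.5% in these data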;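 note: red hydrolysis product quenches plate fluorescence so inhibitors raise well fluorescence; 0% = enzyme with DMSO and 100% = DMSO without enzyme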
IMP-1 inh-1: blocks Pseudomonas aeruginosa IMP-1 metallo-beta-lactamase; 0.45% of 290,000 active; purified IMP-1, nitrocefin hydrolysis, epi-absorbance fluorescence; inhibition, % at 5.6 µM; AID 1556;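 active = inhibition above the mean plus 3 SD of all compounds in the same screening run, cut at about 4.5% in these data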;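 note: 0% = IMP-1 with DMSO and 100% = DMSO wells lacking enzyme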
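System: Purified recombinant IMP-1 metallo-beta-lactamase enzyme | Measured by: Fluorescence quenching readout, ex 480/em 530 nm | Replication: Singlicate | Incubation: 15 min preincubation plus 25 min reaction at 25 °C | Evaluation: Percent inhibition from optical density relative to buffer-blank wells | Benchmarks: DMSO with and without IMP-1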
Neddyl block: cullin neddylation inhibition; P61081+Q13564; TR-FRET cullin neddylation, biochemical; calls only at 25 µM; 0.58% of 360,000 active; AID 651699; in the data active = inhibition above about 36%
proCasp3 act: activates human procaspase-3; 0.11% of 330,000 active; activation, % at 8.5 µM; AID 463141; P42574; recombinant procaspase-3 D3A, Ac-DEVD-pNA absorbance 405 nm;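 active = activation above the mean of all tested compounds plus 3 SD, cut at about 21% in these data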;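 note: 0% = DMSO alone and 100% = DMSO wells spiked with extra 5 µM PC-3 D3A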
Target sequence (P42574 whole entry D9A/D28A/D175A): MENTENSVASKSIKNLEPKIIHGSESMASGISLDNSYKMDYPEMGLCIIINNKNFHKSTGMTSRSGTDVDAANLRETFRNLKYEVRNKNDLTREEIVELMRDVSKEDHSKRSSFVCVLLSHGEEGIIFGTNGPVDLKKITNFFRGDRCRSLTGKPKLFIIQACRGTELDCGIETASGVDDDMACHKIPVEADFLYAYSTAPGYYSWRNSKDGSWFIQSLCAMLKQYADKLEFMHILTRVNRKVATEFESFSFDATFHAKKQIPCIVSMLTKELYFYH
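Evaluation: percent activation relative to control range; Material: Procaspase-3 D3A mutant, all three cleavage aspartates alanine; Compound: single dose, 8.5 µM nominal compound, 0.8% DMSO; Replication: one well per compound; Signal: absorbance at 405 nm, 0 and 120 min; Schedule: 1 h preincubation plus 2 h reaction at 25 °C.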
procasp7 counter: activates human procaspase-7, counter-screen for procaspase-3 activators. 0.093% of 330,000 active. P55210. activation, % at 8.5 µM. recombinant procaspase-7, Ac-DEVD-pNA absorbance 405 nm; D23A/D198A/D206A triple mutant, cannot self-cleave; scale: DMSO 0, 5 µM enzyme 100;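 active = percent activation above the screen-wide mean plus 3 SD, cut at about 25% in these data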
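Assay system – Uncleavable procaspase-7 mutant enzyme · Quantity – 2 µM procaspase-7 mutant as dispensed · Times – 1 h preincubation, 2 h reaction · Dosing – single nominal 8.5 µM compound dose, 0.8% DMSO final · Buffer or medium – Zinc-free 50 mM HEPES buffer, pH 7.4, with NaCl and Triton X-100 · Detection – Epi-absorbance of released pNA at 405 nm, two timepoints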
PolyA inhibitor: yeast polyadenylation inhibition; activity score, % at 12 µM; S. cerevisiae SKY197-pL101 polyadenylation reporter, beta-gal luminescence; efflux-impaired pdr1/pdr3 knockout yeast; score 100 = 6 SD above DMSO; AID 1875; 0.02% of 300,000 active;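 active = lowest replicate activity score at least 50, where 100 means six control SD above control mean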;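 note: yeast exposed to compound for 9 h at 30 °C; higher score means more reporter readthrough which indicates perturbed polyadenylation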
IMP-1 inh-2: selectivity counter-screen for VIM-2 inhibitors: IMP-1 metallo-beta-lactamase inhibitors; purified IMP-1, nitrocefin hydrolysis, epi-absorbance fluorescence; AID 1856; inhibition, % at 5.6 µM; shares compounds with VIM-2 inhibitor; 1,300 tested, under 10 active; call rule not given here;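 note: 0% = enzyme with vehicle and 100% = vehicle without enzyme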
VIM-2 FRET ctr: VIM-2 FRET inhibition, artifact counter-screen | shares compounds with VIM-2 inhibitor | 23% of 1,300 active | AID 1857 | inhibition, % at 5.6 µM | purified VIM-2, CCF2 FRET substrate hydrolysis;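 active = inhibition above the mean of all tested compounds plus 3 SD, cut at about 19% in these data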;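 note: 0% = VIM-2 plus DMSO and 100% = no enzyme wells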
TEM-1 counter: blocks E. coli TEM-1 beta-lactamase in VIM-2 selectivity screen. 3% of 1,300 active. shares compounds with VIM-2 inhibitor. Purified TEM-1, nitrocefin hydrolysis, epi-absorbance fluorescence. inhibition, % at 5.6 µM;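 active = inhibition above that campaign's mean inhibition plus 3 SD, cut at about 0.46% in these data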;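 note: 0% = TEM-1 with DMSO and 100% = TEM-1 with 100 µM potassium clavulanate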
Target sequence (P62593 whole entry, looked up): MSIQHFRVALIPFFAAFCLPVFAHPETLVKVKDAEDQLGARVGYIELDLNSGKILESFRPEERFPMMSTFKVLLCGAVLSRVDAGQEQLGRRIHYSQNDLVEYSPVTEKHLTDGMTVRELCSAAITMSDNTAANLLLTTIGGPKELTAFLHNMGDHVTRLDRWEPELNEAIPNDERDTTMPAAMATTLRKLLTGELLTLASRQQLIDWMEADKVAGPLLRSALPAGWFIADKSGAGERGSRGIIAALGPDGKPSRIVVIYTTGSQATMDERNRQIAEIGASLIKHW
VIM-2 confirm 2: confirmation of P. aeruginosa VIM-2 metallo-beta-lactamase inhibitors; shares compounds with VIM-2 inhibitor; purified VIM-2, nitrocefin hydrolysis, epi-absorbance; inhibition, % at 5.6 µM; 96% of 1,300 active;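 active = inhibition of the VIM-2 beta-lactamase enzyme above about 11% from the earlier first-round screen, limit read from the data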;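 note: 0% = VIM-2 with DMSO and 100% = buffer wells without enzyme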
Active calls of the source: *; i = inactive; . = no result given. Compounds with a hit are over-represented: about 1.7% of the library has one in this group of screens.

SMILES	VIM-2 inhibitor	IMP-1 inh-1	Neddyl block	proCasp3 act	procasp7 counter	PolyA inhibitor	IMP-1 inh-2	VIM-2 FRET ctr	TEM-1 counter	VIM-2 confirm 2
C[N+]1(CC(=O)NNc2c3ccccc3nc3ccccc23)CCOCC1	21.4*	-3.8	.	-9.6	-4.5	1.2	-5.4	3.2	-10.3	32.8*
Cc1cc2nc(N=C(N)N)nc(C)c2cc1C	16.6*	-1.6	i	.	.	.	-3.9	0.3	-4.8	26.4*
Cc1cc(OCC(=O)Nc2cccnc2)c2c(C)cc(=O)oc2c1	20.5*	-1.1	.	8.0	7.5	3.9	-3.1	-2.6	-8.0	33.2*
Cc1nc(C)c(-c2csc(Nc3cccnc3)n2)s1	30.1*	-5.3	i	0.6	1.8	5.2	-2.7	-6.4	-6.8	45.2*
O=C(O)c1cccc(NC(=S)N/N=C/c2ccccc2OCc2ccc(Br)cc2)c1	72.8*	0.3	i	0.6	-14.6	9.1	-2.7	66.8*	-10.4	35.2*
Oc1ccc(Nc2ncnc3c2oc2ccccc23)cc1	3.1	-1.6	i	-1.5	15.4	3.9	.	.	.	.
O=C1c2cccc3c(N4CCCCC4)ccc(c23)C(=O)N1CCO	12.8*	0.7	i	-7.3	-3.5	-11.0	0.1	2.3	-4.8	25.3*
O=C(c1ccc(Br)o1)N1CCN(c2ccc3nnc(-c4ccccc4)n3n2)CC1	16.1*	-2.1	i	0.3	-3.8	-7.6	-2.7	-2.0	-1.6	24.2*
O=c1cc(CN2CCN(CCO)CC2)c2cc3c(cc2o1)CCC3	16.5*	-2.6	i	7.4	4.2	16.2	-2.7	0.3	-6.5	32.6*
c1ccc(-c2nc(NCCCn3ccnc3)c3oc4ccccc4c3n2)cc1	19.1*	-5.3	i	-1.0	-6.7	-13.4	-2.2	-25.6	-6.2	35.1*
CCN(CC)CCOC(=O)c1ccc(N/C=C(/C#N)c2nc(-c3ccc4c(c3)OCO4)cs2)cc1	0.0	2.9	i	-3.3	-0.5	1.0	.	.	.	.
COc1cc2oc(-c3ccc(O)cc3)cc(=O)c2c(O)c1OC	.	.	i	-2.5	-1.7	-5.9	.	.	.	.
COc1ccccc1-n1cnnc1SCC(=O)Nc1ncc(Cl)cc1Cl	-0.2	-3.2	i	-6.4	0.1	-13.0	.	.	.	.
CC(C)(O)c1[nH]c2ccc(C(F)(F)F)cc2c1C(C)(C)O	-1.4	0.7	i	-1.3	-2.0	14.2	.	.	.	.
Cc1nc(NCCCN2CCOCC2)c2oc3ccccc3c2n1	29.2*	-2.4	i	10.6	0.7	5.2	-3.8	4.2	-9.2	35.5*
CC(=O)N1CN(CCCn2ccnc2)Cc2c1sc1c2CCCC1	26.5*	-5.0	i	5.3	14.8	0.0	-2.4	-7.8	-5.2	46.1*
Cc1ccc([C@H]2C[C@H](O)[C@@H](n3cc(-c4ccc(F)cc4)nn3)CN2Cc2cccs2)cc1	.	.	i	.	.	.	.	.	.	.
O=C(CNCc1ccccn1)N1CCc2ccccc2C1	29.8*	-0.7	i	-6.4	4.0	-3.8	-2.7	-8.8	-4.8	49.7*
CC(=C/c1ccccc1)/C=N/n1c(-c2ccncc2)n[nH]c1=S	16.0*	0.7	i	6.2	-15.5	-6.4	-3.7	47.9*	-8.8	28.1*
CC(=O)Oc1ccc(/C=C(\NC(=O)c2ccco2)C(=O)NCc2ccccc2)cc1	-1.7	-0.3	i	8.5	4.5	-11.1	.	.	.	.
Cc1ccc(S(=O)(=O)N(CCC(=O)O)Cc2ccc(Cl)cc2)cc1	-2.2	-2.5	i	0.6	4.8	1.7	.	.	.	.
COc1ccc(CC(=O)Nc2ccc(-c3cn4ccccc4n3)cc2)cc1	-3.5	-1.5	i	-2.5	-2.2	14.8	.	.	.	.
CN1CCN(C(=O)CCCN2C(=O)/C(=C/c3ccccc3)SC2=S)CC1	16.2*	1.9	i	-14.0	-19.5	-0.7	0.0	-2.5	-0.8	24.8*
O=c1oc2ccccc2cc1-c1cn2ccccc2n1	-0.3	-2.0	i	-16.1	-9.2	-25.5	.	.	.	.
O=c1[nH]c(=S)[nH]c2nc(-c3cccs3)cc(C(F)(F)F)c12	12.6*	-4.9	i	-0.2	-1.8	10.8	-2.6	4.4	-7.2	15.0*
SMILES	VIM-2 inhibitor	IMP-1 inh-1	Neddyl block	proCasp3 act	procasp7 counter	PolyA inhibitor	IMP-1 inh-2	VIM-2 FRET ctr	TEM-1 counter	VIM-2 confirm 2
C[C@@H](NC(=O)Cn1cnc2c(OCc3ccccc3)ncnc21)c1cccc2ccccc12	.	.	i	10.6	3.8	.	.	.	.	.
O=C(NCC1CCCO1)c1ccc2c(c1)N(Cc1ccc(Cl)cc1)CCS2 (stereo unspecified)	.	.	i	.	.	.	.	.	.	.
NC(=S)NNc1cccc2cccnc12	18.1*	-2.6	i	-18.1	-35.0	-3.4	-5.1	-15.5	-10.4	14.8*
CCN1CCN(CCNC(=O)CCc2c(C)c3c(C)nn(-c4ccccc4)c3n(C)c2=O)CC1	19.0*	-3.9	i	3.0	2.0	2.0	-3.0	-1.2	-2.8	30.1*
N#C/C(=C/c1cccc(C(F)(F)F)c1)c1nc(CCN2C(=O)c3ccccc3C2=O)cs1	-7.0	-1.7	.	2.4	4.3	15.8	.	.	.	.
COc1ccc(NC(=O)c2cc(-c3ccco3)nc3ccccc23)cn1	.	.	i	2.3	-2.6	.	.	.	.	.
Cc1cc(C(=O)OCC(=O)NC(=O)c2cccn2C)c2ccccc2n1	12.2*	-3.1	i	4.0	4.1	10.6	-3.9	46.0*	-5.8	32.6*
CCOCCc1nnc(NC(=O)CCS(=O)(=O)c2ccccc2)s1	12.4*	-1.1	i	2.8	-11.0	14.1	-2.2	16.9	-2.7	14.4*
CNCc1cc(Br)c(OCC(=O)Nc2ccccc2OC)c(OC)c1	12.7*	-2.2	i	6.9	2.6	3.6	-3.5	1.3	-4.1	26.8*
Cc1ccccc1-c1cc2nc(C)c(C)c(=O)n2[nH]1	-1.8	-3.2	.	.	.	7.1	.	.	.	.
CCOC(=O)Cc1nnc(NC(=O)CSc2nnc3c4ccccc4n(C(C)C)c3n2)s1	-1.9	-3.8	i	-5.5	-3.1	14.4	.	.	.	.
